According to ChEMBL document CHEMBL1629431, “Synthesis and antitumor activity of some 2, 3-disubstituted quinazolin-4(3H)-ones and 4, 6- disubstituted- 1, 2, 3, 4-tetrahydroquinazolin-2H-ones” (2010):

Legend:
Assay type in all cases: functional
SK-MEL-28 = test: Growth inhibition of human SK-MEL-28 cells at 10 uM after 48 hrs by coulter counter method; details: SK-MEL-28, 48 h, read-out: GI
Procedure, shortened: (§1)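 Single high-dose NCI 60-cell-line panel screen across nine tumor subpanels. Test solutions (0.2 mL) were added in duplicate to wells holding 1.8 mL of culture at 6 × 10⁴ cells/mL. Controls got PBS and DMSO at identical dilutions. Incubation was 48 h at 37 °C in humidified 5% CO₂. Cells were diluted 10-fold in saline, Coulter-counted and dilution-corrected. Results were expressed as percent growth inhibition versus control.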

SR = test: Growth inhibition of human SR cells at 10 uM after 48 hrs by coulter counter method; details: read-out: GI; procedure, shortened: as §1
MOLT-4 = test: Growth inhibition of human MOLT4 cells at 10 uM after 48 hrs by coulter counter method; details: MOLT-4, 48 h, read-out: GI; procedure, shortened: as §1
A549 = test: Growth inhibition of human A549 cells at 10 uM after 48 hrs by coulter counter method; details: A549, 48 h, read-out: GI; procedure, shortened: as §1
OVCAR-4 = test: Growth inhibition of human OVCAR4 cells at 10 uM after 48 hrs by coulter counter method; details: OVCAR-4, 48 h, read-out: GI; procedure, shortened: as §1
SF-268 = test: Growth inhibition of human SF268 cells at 10 uM after 48 hrs by coulter counter method; details: SF-268, 48 h, read-out: GI; procedure, shortened: as §1
OVCAR-8 = test: Growth inhibition of human OVCAR8 cells at 10 uM after 48 hrs by coulter counter method; details: OVCAR-8, 48 h, read-out: GI; procedure, shortened: as §1
NCI-H226 = test: Growth inhibition of human NCI-H226 cells at 10 uM after 48 hrs by coulter counter method; details: NCI-H226, 48 h, read-out: GI; procedure, shortened: as §1
KM12 = test: Growth inhibition of human KM12 cells at 10 uM after 48 hrs by coulter counter method; details: KM12, 48 h, read-out: GI; procedure, shortened: as §1
SF-539 = test: Growth inhibition of human SF539 cells at 10 uM after 48 hrs by coulter counter method; details: SF-539, 48 h, read-out: GI; procedure, shortened: as §1
SK-MEL-2 = test: Growth inhibition of human SK-MEL-2 cells at 10 uM after 48 hrs by coulter counter method; details: SK-MEL-2, 48 h, read-out: GI; procedure, shortened: as §1
SNB-75 = test: Growth inhibition of human SNB75 cells at 10 uM after 48 hrs by coulter counter method; details: SNB-75, 48 h, read-out: GI; procedure, shortened: as §1
U-251 = test: Growth inhibition of human U251 cells at 10 uM after 48 hrs by coulter counter method; details: U-251, 48 h, read-out: GI; procedure, shortened: as §1
SK-OV-3 = test: Growth inhibition of human SKOV3 cells at 10 uM after 48 hrs by coulter counter method; details: SK-OV-3, 48 h, read-out: GI; procedure, shortened: as §1
HL-60(TB) = test: Growth inhibition of human HL-60(TB) cells at 10 uM after 48 hrs by coulter counter method; details: HL-60, 48 h, read-out: GI
Procedure, shortened: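 Part of the NCI 60-cell-line single-high-dose panel. Cells were seeded at 6 × 10⁴ cells/mL with test solution in duplicate wells, alongside PBS/DMSO controls at identical dilutions. Plates were held 48 h at 37 °C in a humidified 5% CO₂ incubator. Cells were then diluted 10-fold in saline and counted by Coulter counter, with counts corrected for dilution. Results are percent growth of treated cells, reported as GI %.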

[1] = Growth inhibition of human Hs 578T cells at 10 uM after 48 hrs by coulter counter method; details: read-out: GI; procedure, shortened: as §1
CAKI-1 = test: Growth inhibition of human Caki1 cells at 10 uM after 48 hrs by coulter counter method; details: CAKI-1, 48 h, read-out: GI; procedure, shortened: as §1
HT-29 = test: Growth inhibition of human HT-29 cells at 10 uM after 48 hrs by coulter counter method; details: HT-29, 48 h, read-out: GI; procedure, shortened: as §1
MDA-MB-468 = test: Growth inhibition of human MDA-MB-468 cells at 10 uM after 48 hrs by coulter counter method; details: MDA-MB-468, 48 h, read-out: GI; procedure, shortened: as §1
NCI-H522 = test: Growth inhibition of human NCI-H522 cells at 10 uM after 48 hrs by coulter counter method; details: NCI-H522, 48 h, read-out: GI; procedure, shortened: as §1
UACC-62 = test: Growth inhibition of human UACC62 cells at 10 uM after 48 hrs by coulter counter method; details: UACC-62, 48 h, read-out: GI; procedure, shortened: as §1
K562 = test: Growth inhibition of human K562 cells at 10 uM after 48 hrs by coulter counter method; details: K562, 48 h, read-out: GI; procedure, shortened: as §1
BT-549 = test: Growth inhibition of human BT549 cells at 10 uM after 48 hrs by coulter counter method; details: BT-549, 48 h, read-out: GI; procedure, shortened: as §1
COLO 205 = test: Growth inhibition of human COLO205 cells at 10 uM after 48 hrs by coulter counter method; details: COLO 205, 48 h, read-out: GI; procedure, shortened: as §1
M14 = test: Growth inhibition of human M14 cells at 10 uM after 48 hrs by coulter counter method; details: M14, 48 h, read-out: GI; procedure, shortened: as §1
T47D = test: Growth inhibition of human T47D cells at 10 uM after 48 hrs by coulter counter method; details: read-out: GI; procedure, shortened: as §1
MDA-MB-231 = test: Growth inhibition of human MDA-MB-231 cells at 10 uM after 48 hrs by coulter counter method; details: MDA-MB-231, 48 h, read-out: GI; procedure, shortened: as §1
PC-3 = test: Growth inhibition of human PC3 cells at 10 uM after 48 hrs by coulter counter method; details: PC-3, 48 h, read-out: GI; procedure, shortened: as §1
IGROV-1 = test: Growth inhibition of human IGROV1 cells at 10 uM after 48 hrs by coulter counter method; details: IGROV-1, 48 h, read-out: GI; procedure, shortened: as §1
MCF7 = test: Growth inhibition of human MCF7 cells at 10 uM after 48 hrs by coulter counter method; details: MCF7, 48 h, read-out: GI; procedure, shortened: as §1
786-0 = test: Growth inhibition of human 786-0 cells at 10 uM after 48 hrs by coulter counter method; details: 786-0, 48 h, read-out: GI; procedure, shortened: as §1
SN12C = test: Growth inhibition of human SN12C cells at 10 uM after 48 hrs by coulter counter method; details: read-out: GI; procedure, shortened: as §1
NCI-H23 = test: Growth inhibition of human NCI-H23 cells at 10 uM after 48 hrs by coulter counter method; details: NCI-H23, 48 h, read-out: GI; procedure, shortened: as §1
HCT-116 = test: Growth inhibition of human HCT116 cells at 10 uM after 48 hrs by coulter counter method; details: HCT-116, 48 h, read-out: GI; procedure, shortened: as §1
HOP-92 = test: Growth inhibition of human HOP92 cells at 10 uM after 48 hrs by coulter counter method; details: HOP-92, 48 h, read-out: GI; procedure, shortened: as §1
CCRF-CEM = test: Growth inhibition of human CCRF-CEM cells at 10 uM after 48 hrs by coulter counter method; details: read-out: GI; procedure, shortened: as §1
UO-31 = test: Growth inhibition of human UO31 cells at 10 uM after 48 hrs by coulter counter method; details: UO-31, 48 h, read-out: GI; procedure, shortened: as §1

Row | Structure (SMILES) | inhibition of growth at 10 µM (SK-MEL-28) [%] | inhibition of growth at 10 µM (SR) [%] | inhibition of growth at 10 µM (MOLT-4) [%] | inhibition of growth at 10 µM (A549) [%] | inhibition of growth at 10 µM (OVCAR-4) [%] | inhibition of growth at 10 µM (SF-268) [%] | inhibition of growth at 10 µM (OVCAR-8) [%] | inhibition of growth at 10 µM (NCI-H226) [%] | inhibition of growth at 10 µM (KM12) [%] | inhibition of growth at 10 µM (SF-539) [%] | inhibition of growth at 10 µM (SK-MEL-2) [%] | inhibition of growth at 10 µM (SNB-75) [%] | inhibition of growth at 10 µM (U-251) [%] | inhibition of growth at 10 µM (SK-OV-3) [%] | inhibition of growth at 10 µM (HL-60(TB)) [%] | inhibition of growth at 10 µM [1] [%] | inhibition of growth at 10 µM (CAKI-1) [%] | inhibition of growth at 10 µM (HT-29) [%] | inhibition of growth at 10 µM (MDA-MB-468) [%] | inhibition of growth at 10 µM (NCI-H522) [%] | also measured
1 | O=c1c2ccccc2nc(Nc2cc(O)nc(S)n2)n1-c1ccc(Cl)cc1 | 30 | 36.4 | 30.8 | 30 | 30 | 30 | 30 | 30 | 30 | 30 | 30 | 30 | 30 | 30 | 30 | 30 | 30 | 30 | 30 | 30 | inhibition of growth at 10 µM (UACC-62): 30%; inhibition of growth at 10 µM (K562): 36.5%; inhibition of growth at 10 µM (BT-549): 30%; inhibition of growth at 10 µM (COLO 205): 30%; inhibition of growth at 10 µM (M14): 30%; inhibition of growth at 10 µM (T47D): 30%; inhibition of growth at 10 µM (MDA-MB-231): 30%; inhibition of growth at 10 µM (PC-3): 30%; inhibition of growth at 10 µM (IGROV-1): 30%; inhibition of growth at 10 µM (MCF7): 30%; inhibition of growth at 10 µM (786-0): 30%; inhibition of growth at 10 µM (SN12C): 30%; inhibition of growth at 10 µM (NCI-H23): 30%; inhibition of growth at 10 µM (HCT-116): 30%; inhibition of growth at 10 µM (HOP-92): 30%; inhibition of growth at 10 µM (CCRF-CEM): 30%; inhibition of growth at 10 µM (UO-31): 30%
2 | O=C1Nc2ccc(C(=O)Nc3ccccn3)cc2C(c2ccc(Cl)cc2)N1 (centres undefined) | 30 | 30 | 33.9 | 30 | 30 | 30 | 30 | 30 | 30 | 30 | 30 | 30 | 30 | 30 | 30 | 30 | 30 | 37.4 | 30 | 30 | inhibition of growth at 10 µM (UACC-62): 30%; inhibition of growth at 10 µM (K562): 30%; inhibition of growth at 10 µM (BT-549): 31.8%; inhibition of growth at 10 µM (COLO 205): 30%; inhibition of growth at 10 µM (M14): 30%; inhibition of growth at 10 µM (T47D): 44.9%; inhibition of growth at 10 µM (MDA-MB-231): 30%; inhibition of growth at 10 µM (PC-3): 32.9%; inhibition of growth at 10 µM (IGROV-1): 30%; inhibition of growth at 10 µM (MCF7): 39.2%; inhibition of growth at 10 µM (786-0): 30%; inhibition of growth at 10 µM (SN12C): 30%; inhibition of growth at 10 µM (NCI-H23): 30.4%; inhibition of growth at 10 µM (HCT-116): 39.8%; inhibition of growth at 10 µM (HOP-92): 30%; inhibition of growth at 10 µM (CCRF-CEM): 30%; inhibition of growth at 10 µM (UO-31): 41.8%
